# Measured values taken from article PMC7658073 (Clinical Pharmacokinetics, 2020).
# Read-outs that look alike come from different tables or passages of the source.
# Tests used:
# [1] = Phase I DDI study with rifampicin; type: in vivo, human
# Outline: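 Non-randomized, non-blinded, fixed-sequence study in healthy men. Test compound 10 mg single oral dose, fed, alone and then with rifampicin 600 mg QD orally for 9 days (pre- and co-treatment).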
# [2] = Phase I DDI study with sildenafil; type: in vivo, human
# OATP1B3 [3] = molecular target: T1, OATP1B3 (Homo sapiens, UniProt Q9NPD5); test: Substrate properties towards OATP1B3; type: in vitro ADME
# T1 sequence (Q9NPD5 1-702): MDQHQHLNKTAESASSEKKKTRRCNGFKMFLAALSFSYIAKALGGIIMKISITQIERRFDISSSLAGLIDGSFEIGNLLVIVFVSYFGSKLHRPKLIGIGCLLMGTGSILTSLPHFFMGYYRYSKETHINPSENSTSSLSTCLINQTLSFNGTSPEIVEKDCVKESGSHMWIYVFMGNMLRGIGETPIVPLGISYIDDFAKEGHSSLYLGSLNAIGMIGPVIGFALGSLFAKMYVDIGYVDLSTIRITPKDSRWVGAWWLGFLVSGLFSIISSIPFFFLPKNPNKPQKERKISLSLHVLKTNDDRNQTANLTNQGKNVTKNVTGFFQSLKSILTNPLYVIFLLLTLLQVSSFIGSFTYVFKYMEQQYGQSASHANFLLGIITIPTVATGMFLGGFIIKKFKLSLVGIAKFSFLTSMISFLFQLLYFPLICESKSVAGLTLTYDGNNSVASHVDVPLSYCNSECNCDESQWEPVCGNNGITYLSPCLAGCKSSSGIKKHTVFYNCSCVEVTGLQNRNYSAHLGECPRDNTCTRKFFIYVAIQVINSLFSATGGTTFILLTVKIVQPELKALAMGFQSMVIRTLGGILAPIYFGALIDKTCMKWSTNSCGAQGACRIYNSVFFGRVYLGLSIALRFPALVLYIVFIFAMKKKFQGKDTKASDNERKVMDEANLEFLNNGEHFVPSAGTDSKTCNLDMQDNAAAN
# P-glycoprotein = P-glycoprotein (Homo sapiens, UniProt P08183); test: Inhibitory potential towards P-gp; type: in vitro ADME
# MATE1 = molecular target: T2, MATE1 (Homo sapiens, UniProt Q96FL8); test: Inhibitory potency towards MATE1; type: in vitro ADME
# T2 sequence (Q96FL8 1-570): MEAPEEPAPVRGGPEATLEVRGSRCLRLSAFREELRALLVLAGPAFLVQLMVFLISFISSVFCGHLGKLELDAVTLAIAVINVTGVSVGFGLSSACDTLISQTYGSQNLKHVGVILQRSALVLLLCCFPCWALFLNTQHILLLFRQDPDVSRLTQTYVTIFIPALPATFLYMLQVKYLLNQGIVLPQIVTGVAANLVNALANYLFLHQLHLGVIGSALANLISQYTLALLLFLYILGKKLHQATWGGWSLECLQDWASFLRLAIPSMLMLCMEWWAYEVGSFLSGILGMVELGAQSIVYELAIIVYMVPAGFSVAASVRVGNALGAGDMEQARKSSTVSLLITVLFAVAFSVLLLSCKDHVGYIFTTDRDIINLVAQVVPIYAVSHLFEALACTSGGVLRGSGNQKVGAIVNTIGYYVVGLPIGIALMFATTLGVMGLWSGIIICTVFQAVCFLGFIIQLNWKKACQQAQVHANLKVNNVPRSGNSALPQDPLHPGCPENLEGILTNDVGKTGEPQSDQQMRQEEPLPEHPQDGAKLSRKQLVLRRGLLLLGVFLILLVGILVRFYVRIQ
# UGT1A6 = molecular target: T3, UGT1A6 (Homo sapiens, UniProt P19224); test: Inhibitory potency towards UGT isoforms: UGT1A6; type: in vitro ADME
# T3 sequence (P19224 27-532): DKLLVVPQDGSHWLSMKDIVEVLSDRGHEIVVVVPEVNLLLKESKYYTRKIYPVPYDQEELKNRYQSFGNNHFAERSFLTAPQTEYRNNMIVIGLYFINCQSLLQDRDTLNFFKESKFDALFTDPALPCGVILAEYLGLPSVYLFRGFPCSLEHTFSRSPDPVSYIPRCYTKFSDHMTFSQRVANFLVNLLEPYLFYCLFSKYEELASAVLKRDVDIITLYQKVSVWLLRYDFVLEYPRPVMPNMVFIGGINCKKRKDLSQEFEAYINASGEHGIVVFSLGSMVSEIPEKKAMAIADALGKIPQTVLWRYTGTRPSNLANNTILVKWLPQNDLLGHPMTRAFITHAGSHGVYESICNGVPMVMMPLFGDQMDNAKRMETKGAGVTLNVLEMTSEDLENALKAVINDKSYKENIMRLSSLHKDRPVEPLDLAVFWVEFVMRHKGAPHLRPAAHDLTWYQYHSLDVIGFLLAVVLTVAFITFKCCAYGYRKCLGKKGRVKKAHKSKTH
# OATP1B3 [4] = molecular target: T1, OATP1B3; test: Inhibitory potency towards OATP1B3; type: in vitro ADME
# CYP1A2 = test: CYP induction in cultured human hepatocytes: CYP1A2; type: in vitro ADME; conditions: three donors, up to 10,000 μg/L (23.5 µM)
# CYP2B6 = test: CYP induction in cultured human hepatocytes: CYP2B6; type: in vitro ADME; conditions: three donors, up to 10,000 μg/L (23.5 µM)
# CYP3A4 = test: CYP induction in cultured human hepatocytes: CYP3A4; type: in vitro ADME; conditions: one of the three donors
# [5] = All phase I studies in healthy volunteers; type: in vivo, human
# Outline: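 Healthy male volunteers, excluding regular medication, interacting foods/beverages or supplements, and non-adherence to smoking rules. All study drugs given orally. Tolerability recorded as treatment-emergent adverse events. Non-compartmental PK: AUC0–∞ by linear-log trapezoid plus extrapolation from the terminal log-linear slope; Cmax and trough read directly. Log-transformed parameters compared by ANOVA to give geometric mean ratios with 90% CIs.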
# [6] = multiple oral doses vericiguat 2.5 mg 2 h prior to sacubitril/valsartan; cited from earlier work
# [7] = serum albumin main binding component; ref data on file; cited from earlier work
# [8] = cited from earlier work
# [9] = cited from earlier work; remark: listed apart in the source
# [10] = with rifampicin 600 mg QD vs vericiguat 10 mg SD alone, fed
# [11] = with sildenafil 100 mg vs without, vericiguat 10 mg QD, fed
# P-glycoprotein, sequence (P08183 whole entry): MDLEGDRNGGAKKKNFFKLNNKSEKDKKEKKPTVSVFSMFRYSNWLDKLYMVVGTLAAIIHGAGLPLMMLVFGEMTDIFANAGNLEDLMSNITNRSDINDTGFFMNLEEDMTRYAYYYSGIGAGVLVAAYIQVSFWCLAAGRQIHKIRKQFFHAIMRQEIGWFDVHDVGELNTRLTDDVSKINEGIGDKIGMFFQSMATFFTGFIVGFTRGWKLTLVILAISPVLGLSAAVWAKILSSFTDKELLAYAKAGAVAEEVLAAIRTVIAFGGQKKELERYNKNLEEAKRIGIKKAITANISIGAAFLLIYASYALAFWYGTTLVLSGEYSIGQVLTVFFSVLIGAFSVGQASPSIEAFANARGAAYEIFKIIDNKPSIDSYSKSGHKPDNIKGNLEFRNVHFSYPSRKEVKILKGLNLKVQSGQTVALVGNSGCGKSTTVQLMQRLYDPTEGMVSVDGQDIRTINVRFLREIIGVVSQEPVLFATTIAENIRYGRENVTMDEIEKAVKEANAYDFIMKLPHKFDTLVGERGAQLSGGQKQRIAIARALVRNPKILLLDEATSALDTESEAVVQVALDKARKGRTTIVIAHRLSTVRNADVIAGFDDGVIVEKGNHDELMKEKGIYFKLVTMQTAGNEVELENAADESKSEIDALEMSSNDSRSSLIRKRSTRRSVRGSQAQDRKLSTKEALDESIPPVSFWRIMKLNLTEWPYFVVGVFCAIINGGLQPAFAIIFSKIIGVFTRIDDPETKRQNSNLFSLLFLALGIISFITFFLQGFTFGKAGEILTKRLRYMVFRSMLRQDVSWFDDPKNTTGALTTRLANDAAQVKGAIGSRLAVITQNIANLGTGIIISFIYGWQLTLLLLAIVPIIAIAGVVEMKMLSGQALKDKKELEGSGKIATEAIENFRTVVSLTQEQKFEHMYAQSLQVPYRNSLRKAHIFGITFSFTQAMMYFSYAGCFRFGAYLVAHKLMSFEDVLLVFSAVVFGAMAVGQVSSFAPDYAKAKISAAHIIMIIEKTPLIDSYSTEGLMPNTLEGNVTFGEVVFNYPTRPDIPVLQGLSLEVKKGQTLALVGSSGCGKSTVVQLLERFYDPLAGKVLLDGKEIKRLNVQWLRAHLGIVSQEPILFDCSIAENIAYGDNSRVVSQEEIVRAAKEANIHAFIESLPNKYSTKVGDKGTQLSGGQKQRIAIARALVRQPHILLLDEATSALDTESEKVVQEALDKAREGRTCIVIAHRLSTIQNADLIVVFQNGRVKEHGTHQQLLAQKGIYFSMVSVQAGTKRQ
smiles,measurement,setting,value
COC(=O)Nc1c(N)nc(-c2nn(Cc3ccccc3F)c3ncc(F)cc23)nc1N [Vericiguat],Decrease in Cmax of vericiguat,[1]; pre- and co-treatment with rifampicin,9%
same,Decrease in AUC of vericiguat,[1]; pre- and co-treatment with rifampicin 600 mg once daily,29%
same,"AUC of vericiguat, point estimate of treatment ratio",[1]; [10],0.713
same,"Cmax of vericiguat, point estimate of treatment ratio",[1]; [10],0.914
same,Decrease in vericiguat exposure (differences in PK parameters),[2]; co-administration with sildenafil 50 mg,less than 9%
same,"AUC0–24,md of vericiguat, point estimate of treatment ratio",[2]; [11],0.993
same,"Cmax,md of vericiguat, point estimate of treatment ratio",[2]; [11],0.970
same,Substrate of OATP1B3,OATP1B3 [3],not a substrate
same,IC50,P-glycoprotein,> 100 µM
same,IC50,MATE1,> 10 µM
same,IC50,UGT1A6,> 50 µM
same,IC50,OATP1B3 [4],~30 µM
same,Induction of CYP1A2,CYP1A2,no significant induction
same,Induction of CYP2B6,CYP2B6,no significant induction
same,CYP3A4 mRNA induction relative to rifampicin [positive control] response,CYP3A4; highest tested concentration,4%
same,Increase in CYP3A4 messenger RNA,"CYP3A4; highest tested concentration 10,000 μg/L (23.5 µM)",2.7 fold
same,Changes in vericiguat exposure in the phase I DDI studies,[5]; all ten DDI studies,≤ 30%
same,Tolerability,"[5]; healthy volunteers, all phase I studies",generally well tolerated
same,Effect on seated blood pressure,[6],no additional effect
same,Plasma protein binding,[7],approximately 98%
same,Clearance,[8]; healthy volunteers,1.6 L/h
same,Clearance,[8]; patients with HFrEF,1.3 L/h
same,Variability in steady-state AUC,"[8]; population PK model, patients with HFrEF",about 30%
same,Permeability,[9],highly permeable
same,Solubility,[9],low-soluble
